According to ChEMBL document CHEMBL1649151, “Urinary bactericidal activity of Doripenem versus that of levofloxacin in patients with complicated urinary tract infections or pyelonephritis” (Antimicrob Agents Chemother, 2009):
In brackets after ≈: the same amount, converted by molar mass.

How the values were obtained:
Escherichia coli [1] = assay: Antimicrobial activity against Escherichia coli 1949821 B-M isolated from patient with pyelonephritis assessed as >3-log reduction in urinary bacterial titer after 4 hrs; format: functional, Urine
Outline: (§1)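 Urine was collected on day 3 of i.v. therapy (steady state) over 4-h intervals from infusion start (0–4 to 20–24 h), stored at –80°C and sterile filtered. It was serially diluted twofold (1:0 up to 1:131,072) in the patient's own pre-dose drug-free urine. Microdilution used a final inoculum of 1.0 x 10^6 to 9.5 x 10^6 CFU/ml, incubated 18 h at 37°C in air. 10 µl was subcultured onto 5% blood Columbia agar for 24 h at 37°C. The bactericidal endpoint was >99.9% (>3-log) kill, reported as a reciprocal titer.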

Escherichia coli [2] = assay: Antimicrobial activity against Escherichia coli 1949820 B-N isolated from patient with pyelonephritis assessed as >3-log reduction in urinary bacterial titer after 12 hrs; format: functional, Urine; outline: as §1
Pseudomonas aeruginosa [3] = assay: Antimicrobial activity against Pseudomonas aeruginosa […] assessed as >3-log reduction in urinary bacterial titer after 20 hrs; format: functional, Urine
Outline: (§2)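 Patient urine was collected on day 3 of i.v. therapy (steady state) over 4-h intervals after infusion start, stored at –80°C, and sterile filtered. It was twofold serially diluted (1:0 to 1:131,072) in the patient's own pre-dose drug-free urine, inoculated to 1.0 x 10^6–9.5 x 10^6 CFU/ml, and incubated for 18 h at 37°C. Subcultures were grown on blood agar for 24 h. The UBT is the reciprocal of the highest dilution giving >99.9% kill.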

Proteus mirabilis [4] = assay: Antimicrobial activity against Proteus mirabilis 1134841 isolated from patient with pyelonephritis assessed as >3-log reduction in urinary bacterial titer after 24 hrs; format: functional, Urine; outline: as §2
Escherichia coli [5] = assay: Antimicrobial activity against Escherichia coli 1949821 B-M isolated from patient with pyelonephritis assessed as >3-log reduction in urinary bacterial titer after 8 hrs; format: functional, Urine; outline: as §2
Enterococcus faecalis [6] = assay: Antimicrobial activity against Enterococcus faecalis 1780065 B-B isolated from patient with pyelonephritis assessed as >3-log reduction in urinary bacterial titer after 20 hrs; format: functional, Urine
Outline: (§3)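 Urine was collected before dosing and on day 3 of i.v. therapy (steady state), in 4-h intervals from infusion start (0–4 to 20–24 h), stored at −80°C and sterile filtered. It was serially diluted twofold (1:0 to 1:131,072) in the patient's drug-free pre-dose urine. Microdilution used an inoculum of 1.0 x 10^6–9.5 x 10^6 CFU/ml, incubated 18 h at 37°C, then subcultured 24 h on blood agar. The endpoint was >99.9% kill, reported as reciprocal titer.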

Pseudomonas aeruginosa [7] = assay: Antimicrobial activity against Pseudomonas aeruginosa 1134642 isolated from patient with pyelonephritis assessed as >3-log reduction in urinary bacterial titer after 20 hrs; format: functional, Urine; outline: as §2
Escherichia coli [8] = assay: Antimicrobial activity against Escherichia coli 1949820 B-N isolated from patient with pyelonephritis assessed as >3-log reduction in urinary bacterial titer after 4 hrs; format: functional, Urine; outline: as §1
Proteus mirabilis [9] = assay: Antimicrobial activity against Proteus mirabilis 1134841 isolated from patient with pyelonephritis assessed as >3-log reduction in urinary bacterial titer after 4 hrs; format: functional, Urine; outline: as §2
Escherichia coli [10] = assay: Antimicrobial activity against Escherichia coli 1889646 B-F isolated from patient with pyelonephritis by Etest; format: functional
Escherichia coli [11] = assay: Antimicrobial activity against Escherichia coli 1135121 isolated from patient with pyelonephritis by Etest; format: functional
Escherichia coli [12] = assay: Antimicrobial activity against Escherichia coli 1135121 isolated from patient with pyelonephritis assessed as >3-log reduction in urinary bacterial titer after 20 hrs; format: functional, Urine; outline: as §3
Escherichia coli [13] = assay: Antimicrobial activity against Escherichia coli 1949820 B-N isolated from patient with pyelonephritis assessed as >3-log reduction in urinary bacterial titer after 20 hrs; format: functional, Urine; outline: as §1
Proteus mirabilis [14] = assay: Antimicrobial activity against Proteus mirabilis 1134841 isolated from patient with pyelonephritis assessed as >3-log reduction in urinary bacterial titer after 12 hrs; format: functional, Urine; outline: as §2
Escherichia coli [15] = assay: Antimicrobial activity against Escherichia coli 1949820 B-N isolated from patient with pyelonephritis by Etest; format: functional
Enterococcus faecalis [16] = assay: Antimicrobial activity against Enterococcus faecalis 1780065 B-B isolated from patient with pyelonephritis assessed as >3-log reduction in urinary bacterial titer after 24 hrs; format: functional, Urine; outline: as §3
[17] = Drug excretion in pyelonephritis patient urine at 250 mg/kg, iv administered every 24 hrs; format: ADME, organism-based; set-up: dose 250 mg/kg, route intravenous; settings: human, read-out: Activity
Pseudomonas aeruginosa [18] = assay: Antimicrobial activity against Pseudomonas aeruginosa 1134642 isolated from patient with pyelonephritis assessed as >3-log reduction in urinary bacterial titer after 16 hrs; format: functional, Urine; outline: as §2
Staphylococcus aureus [19] = assay: Antimicrobial activity against Staphylococcus aureus 1134684 isolated from patient with pyelonephritis by Etest; format: functional
Escherichia coli [20] = assay: Antimicrobial activity against Escherichia coli 1949821 B-M isolated from patient with pyelonephritis assessed as >3-log reduction in urinary bacterial titer after 20 hrs; format: functional, Urine; outline: as §1
Escherichia coli [21] = assay: Antimicrobial activity against Escherichia coli 1949821 B-M isolated from patient with pyelonephritis assessed as >3-log reduction in urinary bacterial titer after 16 hrs; format: functional, Urine; outline: as §1
Staphylococcus aureus [22] = assay: Antimicrobial activity against Staphylococcus aureus 1134684 isolated from patient with pyelonephritis assessed as >3-log reduction in urinary bacterial titer after 16 hrs; format: functional, Urine; outline: as §2
Escherichia coli [23] = assay: Antimicrobial activity against Escherichia coli 1135121 isolated from patient with pyelonephritis assessed as >3-log reduction in urinary bacterial titer after 4 hrs; format: functional, Urine; outline: as §3
Escherichia coli [24] = assay: Antimicrobial activity against Escherichia coli 1949821 B-M isolated from patient with pyelonephritis assessed as >3-log reduction in urinary bacterial titer after 24 hrs; format: functional, Urine; outline: as §1
Pseudomonas aeruginosa [25] = assay: Antimicrobial activity against Pseudomonas aeruginosa […] assessed as >3-log reduction in urinary bacterial titer after 12 hrs; format: functional, Urine; outline: as §2
Enterococcus faecalis [26] = assay: Antimicrobial activity against Enterococcus faecalis 1780065 B-B isolated from patient with pyelonephritis assessed as >3-log reduction in urinary bacterial titer after 12 hrs; format: functional, Urine; outline: as §3
Pseudomonas aeruginosa [27] = assay: Antimicrobial activity against Pseudomonas aeruginosa […] assessed as >3-log reduction in urinary bacterial titer after 4 hrs; format: functional, Urine; outline: as §2
Enterococcus faecalis [28] = assay: Antimicrobial activity against Enterococcus faecalis 1780065 B-B isolated from patient with pyelonephritis by Etest; format: functional
Proteus mirabilis [29] = assay: Antimicrobial activity against Proteus mirabilis 1134841 isolated from patient with pyelonephritis by Etest; format: functional
Enterococcus faecalis [30] = assay: Antimicrobial activity against Enterococcus faecalis 1780065 B-B isolated from patient with pyelonephritis assessed as >3-log reduction in urinary bacterial titer after 8 hrs; format: functional, Urine; outline: as §3
Pseudomonas aeruginosa [31] = assay: Antimicrobial activity against Pseudomonas aeruginosa 1134642 isolated from patient with pyelonephritis assessed as >3-log reduction in urinary bacterial titer after 8 hrs; format: functional, Urine; outline: as §2
Pseudomonas aeruginosa [32] = assay: Antimicrobial activity against Pseudomonas aeruginosa ATCC 27853 isolated from patient with pyelonephritis by Etest; format: functional
Staphylococcus aureus [33] = assay: Antimicrobial activity against Staphylococcus aureus 1134684 isolated from patient with pyelonephritis assessed as >3-log reduction in urinary bacterial titer after 24 hrs; format: functional, Urine; outline: as §2
Escherichia coli [34] = assay: Antimicrobial activity against Escherichia coli 1949820 B-N isolated from patient with pyelonephritis assessed as >3-log reduction in urinary bacterial titer after 24 hrs; format: functional, Urine; outline: as §1
Escherichia coli [35] = assay: Antimicrobial activity against Escherichia coli 1135121 isolated from patient with pyelonephritis assessed as >3-log reduction in urinary bacterial titer after 24 hrs; format: functional, Urine; outline: as §3
[36] = Drug excretion in pyelonephritis patient urine at 500 mg/kg, iv administered every 8 hrs; format: ADME, organism-based; set-up: dose 500 mg/kg, route intravenous; settings: human, read-out: Activity

SMILES	urinary bactericidal titer (Pseudomonas aeruginosa [3]) [reciprocal titer]	urinary bactericidal titer (Proteus mirabilis [4]) [reciprocal titer]	urinary bactericidal titer (Escherichia coli [5]) [titer]	urinary bactericidal titer (Enterococcus faecalis [6]) [reciprocal titer]	urinary bactericidal titer (Pseudomonas aeruginosa [7]) [reciprocal titer]	urinary bactericidal titer (Escherichia coli [8]) [titer]	urinary bactericidal titer (Proteus mirabilis [9]) [reciprocal titer]	MIC (Escherichia coli [10]) [µg/mL]	MIC (Escherichia coli [11]) [µg/mL]	urinary bactericidal titer (Escherichia coli [12]) [titer]	urinary bactericidal titer (Proteus mirabilis [14]) [reciprocal titer]	MIC (Escherichia coli [15]) [µg/mL]	Time (Enterococcus faecalis [16]) [h]	dose excreted at 24 h [17] [%]	urinary bactericidal titer (Pseudomonas aeruginosa [18]) [reciprocal titer]	MIC (Staphylococcus aureus [19]) [µg/mL]	urinary bactericidal titer (Escherichia coli [20]) [titer]	Time (Escherichia coli [21]) [h]	urinary bactericidal titer (Staphylococcus aureus [22]) [reciprocal titer]	urinary bactericidal titer (Escherichia coli [23]) [reciprocal titer]	other results
C[C@@H](O)[C@H]1C(=O)N2C(C(=O)O)=C(S[C@@H]3CN[C@H](CNS(N)(=O)=O)C3)[C@H](C)[C@H]12 [DORIPENEM]	4096	512	12300	256	4096	32800	2048	0.03 (≈ 0.0713 µM)	≤ 0.015	32800	6140	0.03 (≈ 0.0713 µM)	32	80	2048	32 (≈ 76.1 µM)	32800	8192	4	49200	urinary bactericidal titer (Escherichia coli [1]): 32800; urinary bactericidal titer (Escherichia coli [2]): 32800; urinary bactericidal titer (Escherichia coli [13]): 32800; Time (Escherichia coli [24]): 5120 h; urinary bactericidal titer (Pseudomonas aeruginosa [25]): 3070 reciprocal titer; urinary bactericidal titer (Enterococcus faecalis [26]): 192 reciprocal titer; urinary bactericidal titer (Pseudomonas aeruginosa [27]): 2048 reciprocal titer; MIC (Enterococcus faecalis [28]): 4 µg/mL (≈ 9.51 µM); MIC (Proteus mirabilis [29]): 0.03 µg/mL (≈ 0.0713 µM); Time (Enterococcus faecalis [30]): 32 h; urinary bactericidal titer (Pseudomonas aeruginosa [31]): 1024 reciprocal titer; MIC (Pseudomonas aeruginosa [32]): 0.12 µg/mL (≈ 0.285 µM); urinary bactericidal titer (Staphylococcus aureus [33]): 1.5 reciprocal titer; Time (Escherichia coli [34]): 5120 h; urinary bactericidal titer (Escherichia coli [35]): 4096 reciprocal titer; dose excreted at 8 h [36]: 80%
C[C@H]1COc2c(N3CCN(C)CC3)c(F)cc3c(=O)c(C(=O)O)cn1c23.C[C@H]1COc2c(N3CCN(C)CC3)c(F)cc3c(=O)c(C(=O)O)cn1c23.O [LEVOFLOXACIN]	6	0	128	8	1	4	0	> 8	4	3	0	8	6	80	1	4	48	48	4	8	Time (Escherichia coli [1]): 192 h; Time (Escherichia coli [2]): 0.5 h; Time (Escherichia coli [13]): 1 h; Time (Escherichia coli [24]): 40 h; urinary bactericidal titer (Pseudomonas aeruginosa [25]): 8 reciprocal titer; urinary bactericidal titer (Enterococcus faecalis [26]): 16 reciprocal titer; urinary bactericidal titer (Pseudomonas aeruginosa [27]): 16 reciprocal titer; MIC (Enterococcus faecalis [28]): 1 µg/mL; MIC (Proteus mirabilis [29]): > 8 µg/mL; Time (Enterococcus faecalis [30]): 16 h; urinary bactericidal titer (Pseudomonas aeruginosa [31]): 2 reciprocal titer; MIC (Pseudomonas aeruginosa [32]): 0.25 µg/mL; urinary bactericidal titer (Staphylococcus aureus [33]): 2 reciprocal titer; Time (Escherichia coli [34]): 0 h; urinary bactericidal titer (Escherichia coli [35]): 2 reciprocal titer; dose excreted at 8 h [36]: 80%
